Data published in ChEMBL document CHEMBL4689842, “EUbOPEN Chemogenomics Library wave 1” (2021).
Values joined by “and” are separate entries in the source; they are usually repeats but may differ in a detail not shown here. Identical values can stand only once.

System: Fibroblast
Test: Multiplex assay against human fibroblast
Type: toxicity, cell-based
Procedure, shortened: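 Per cents of healthy-nucleus cells form the tubulin, mitochondrial-mass and membrane-permeability phenotype values. Live cells were stained at seeding with Hoechst33342, BioTracker Green Microtubule Cytoskeleton Dye, MitoTracker Red and Annexin V Alexa Fluor 680. After compound addition they were imaged on a CQ1 microscope at 37°C and 5% CO2, and CellPathfinder machine-learning gating split them into Hoechst high-intensity objects or normal cells, normal cells into healthy, pyknosed or fragmented nuclei, and pyknosed cells into mitotic or apoptotic.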

[1] = 12 h, 1 µM, compound concentration 1 uM, replicate 1
[2] = 12 h, 1 µM, compound concentration 1 uM, replicate 2
[3] = 12 h, 10 µM, compound concentration 10 uM, replicate 1
[4] = 12 h, 10 µM, compound concentration 10 uM, replicate 2
[5] = 24 h, 1 µM, compound concentration 1 uM, replicate 1
[6] = 24 h, 1 µM, compound concentration 1 uM, replicate 2
[7] = 24 h, 10 µM, compound concentration 10 uM, replicate 1
[8] = 24 h, 10 µM, compound concentration 10 uM, replicate 2

## C=CCn1c(=O)c2cnc(Nc3ccc(N4CCN(C)CC4)cc3)nc2n1-c1cccc(C(C)(C)O)n1 [ADAVOSERTIB]
[1]
  Population Apoptotic (%): 69%
  Population Fragmented Nuclei (%): 28%
  Population Healthy Nuclei (%): 62%
  Population Hoechst High Intensity Objects (%): 15%
  Population Membrane Permeable-Phenotype (%): 7%
  Population Mitochondria Different-Phenotype (%): 4%
  Population Mitotic Cells (%): 30%
  Population Normal (%): 84%
  Population Pyknosed Nuclei (%): 8%
  Population Tubulin-Different-Phenotype (%): 6%
  Total Cell Count: 178
[2]
  Population Apoptotic (%): 50%
  Population Fragmented Nuclei (%): 48%
  Population Healthy Nuclei (%): 37%
  Population Hoechst High Intensity Objects (%): 35%
  Population Membrane Permeable-Phenotype (%): 9%
  Population Mitochondria Different-Phenotype (%): 19%
  Population Mitotic Cells (%): 50%
  Population Normal (%): 64%
  Population Pyknosed Nuclei (%): 14%
  Population Tubulin-Different-Phenotype (%): 19%
  Total Cell Count: 87
[3]
  Population Apoptotic (%): 44%
  Population Fragmented Nuclei (%): 29%
  Population Healthy Nuclei (%): 46%
  Population Hoechst High Intensity Objects (%): 14%
  Population Membrane Permeable-Phenotype (%): 8%
  Population Mitochondria Different-Phenotype (%): 5%
  Population Mitotic Cells (%): 55%
  Population Normal (%): 85%
  Population Pyknosed Nuclei (%): 24%
  Population Tubulin-Different-Phenotype (%): 23%
  Total Cell Count: 218
[4]
  Population Apoptotic (%): 75%
  Population Fragmented Nuclei (%): 55%
  Population Healthy Nuclei (%): 36%
  Population Hoechst High Intensity Objects (%): 41%
  Population Membrane Permeable-Phenotype (%): 17%
  Population Mitochondria Different-Phenotype (%): 23%
  Population Mitotic Cells (%): 25%
  Population Normal (%): 58%
  Population Pyknosed Nuclei (%): 8%
  Population Tubulin-Different-Phenotype (%): 35%
  Total Cell Count: 81
[5]
  Population Apoptotic (%): 83%
  Population Fragmented Nuclei (%): 27%
  Population Healthy Nuclei (%): 60%
  Population Hoechst High Intensity Objects (%): 18%
  Population Membrane Permeable-Phenotype (%): 6%
  Population Mitochondria Different-Phenotype (%): 9%
  Population Mitotic Cells (%): 16%
  Population Normal (%): 81%
  Population Pyknosed Nuclei (%): 11%
  Population Tubulin-Different-Phenotype (%): 7%
  Total Cell Count: 187
[6]
  Population Apoptotic (%): 25%
  Population Fragmented Nuclei (%): 51%
  Population Healthy Nuclei (%): 41%
  Population Hoechst High Intensity Objects (%): 29%
  Population Membrane Permeable-Phenotype (%): 4%
  Population Mitochondria Different-Phenotype (%): 8%
  Population Mitotic Cells (%): 75%
  Population Normal (%): 70%
  Population Pyknosed Nuclei (%): 6%
  Population Tubulin-Different-Phenotype (%): 12%
  Total Cell Count: 82
[7]
  Population Apoptotic (%): 56%
  Population Fragmented Nuclei (%): 30%
  Population Healthy Nuclei (%): 47%
  Population Hoechst High Intensity Objects (%): 20%
  Population Membrane Permeable-Phenotype (%): 4%
  Population Mitochondria Different-Phenotype (%): 10%
  Population Mitotic Cells (%): 43%
  Population Normal (%): 79%
  Population Pyknosed Nuclei (%): 21%
  Population Tubulin-Different-Phenotype (%): 21%
  Total Cell Count: 241
[8]
  Population Apoptotic (%): 100%
  Population Fragmented Nuclei (%): 61%
  Population Healthy Nuclei (%): 35%
  Population Hoechst High Intensity Objects (%): 29%
  Population Membrane Permeable-Phenotype (%): 9%
  Population Mitochondria Different-Phenotype (%): 9%
  Population Mitotic Cells (%): 0%
  Population Normal (%): 70%
  Population Pyknosed Nuclei (%): 3%
  Population Tubulin-Different-Phenotype (%): 28%
  Total Cell Count: 84

## COc1cc(N2CCC(N3CCN(C)CC3)CC2)ccc1Nc1ncnc(Nc2ccccc2S(=O)(=O)C(C)C)n1 [ASP-3026]
[3]
  Population Apoptotic (%): 72% and 66%
  Population Fragmented Nuclei (%): 30% and 23%
  Population Healthy Nuclei (%): 55% and 60%
  Population Hoechst High Intensity Objects (%): 14% and 18%
  Population Membrane Permeable-Phenotype (%): 11% and 9%
  Population Mitochondria Different-Phenotype (%): 6% and 7%
  Population Mitotic Cells (%): 27% and 33%
  Population Normal (%): 85% and 81%
  Population Pyknosed Nuclei (%): 13% and 16%
  Total Cell Count: 252 and 249
[4]
  Population Apoptotic (%): 80% and 100%
  Population Fragmented Nuclei (%): 66% and 72%
  Population Healthy Nuclei (%): 24% and 21%
  Population Hoechst High Intensity Objects (%): 38% and 53%
  Population Membrane Permeable-Phenotype (%): 8% and 18%
  Population Mitochondria Different-Phenotype (%): 16% and 0%
  Population Mitotic Cells (%): 20% and 0%
  Population Normal (%): 61% and 46%
  Population Pyknosed Nuclei (%): 10% and 5%
  Total Cell Count: 81 and 110
[7]
  Population Apoptotic (%): 79%
  Population Fragmented Nuclei (%): 38% and 22%
  Population Healthy Nuclei (%): 50% and 63%
  Population Hoechst High Intensity Objects (%): 18% and 16%
  Population Membrane Permeable-Phenotype (%): 15% and 7%
  Population Mitochondria Different-Phenotype (%): 1% and 3%
  Population Mitotic Cells (%): 20%
  Population Normal (%): 81% and 83%
  Population Pyknosed Nuclei (%): 11% and 14%
  Total Cell Count: 260 and 264
[8]
  Population Apoptotic (%): 50% and 100%
  Population Fragmented Nuclei (%): 76% and 67%
  Population Healthy Nuclei (%): 18% and 28%
  Population Hoechst High Intensity Objects (%): 45% and 53%
  Population Membrane Permeable-Phenotype (%): 14% and 26%
  Population Normal (%): 54% and 46%
  Population Pyknosed Nuclei (%): 5% and 3%
  Total Cell Count: 70 and 112
